Data published in ChEMBL document CHEMBL4385642, “Optimization and biological evaluation of nicotinamide derivatives as Aurora kinase inhibitors” (Bioorg Med Chem, 2019).
Calls of active or inactive are those of the source. No cut-off for these calls is given here.

Experiments:
SW-620 [1] = experiment: Cytotoxicity in human SW620 cells assessed as reduction in cell viability incubated for 72 hrs by MTT assay; format: functional, cell-based; details: SW-620, 72 h
Method in brief: (§1)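 Cells in DMEM or RPMI 1640 with 10% FBS and 1% penicillin/streptomycin were seeded at 6 × 10^3/well and grown 24 h at 37 °C, 5% CO2. They were exposed 72 h to graded compound concentrations (DMSO under 0.1%). MTT (5 mg/mL, 10 µL) was added for 4 h at 37 °C and formazan dissolved in DMSO. A492 was read against a 630 nm reference, and IC50 came from concentration–response curves.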

[2] = target: T1, Aurora kinase A (Homo sapiens) (UniProt O14965); experiment: Inhibition of Aurora A (unknown origin) at 0.2 uM pre-incubated for 10 mins before FAM-labeled peptide substrate addition by mobility shift assay relative to control
T1 sequence (whole entry): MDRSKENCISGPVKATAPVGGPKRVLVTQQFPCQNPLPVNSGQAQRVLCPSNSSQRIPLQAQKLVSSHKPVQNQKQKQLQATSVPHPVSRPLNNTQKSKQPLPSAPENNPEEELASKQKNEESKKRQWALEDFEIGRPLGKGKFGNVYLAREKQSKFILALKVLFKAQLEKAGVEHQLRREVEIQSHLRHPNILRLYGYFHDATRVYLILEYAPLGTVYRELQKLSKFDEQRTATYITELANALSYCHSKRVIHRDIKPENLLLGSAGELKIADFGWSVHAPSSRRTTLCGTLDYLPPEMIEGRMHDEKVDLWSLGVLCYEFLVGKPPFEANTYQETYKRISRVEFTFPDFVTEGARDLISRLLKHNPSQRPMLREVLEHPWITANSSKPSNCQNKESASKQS

[3] = target: Aurora kinase B (Homo sapiens) (UniProt Q96GD4); experiment: Inhibition of Aurora B (unknown origin) at 0.2 uM pre-incubated for 10 mins before FAM-labeled peptide substrate addition by mobility shift assay relative to control
Sequence of Aurora kinase B (Homo sapiens) (Q96GD4 whole entry): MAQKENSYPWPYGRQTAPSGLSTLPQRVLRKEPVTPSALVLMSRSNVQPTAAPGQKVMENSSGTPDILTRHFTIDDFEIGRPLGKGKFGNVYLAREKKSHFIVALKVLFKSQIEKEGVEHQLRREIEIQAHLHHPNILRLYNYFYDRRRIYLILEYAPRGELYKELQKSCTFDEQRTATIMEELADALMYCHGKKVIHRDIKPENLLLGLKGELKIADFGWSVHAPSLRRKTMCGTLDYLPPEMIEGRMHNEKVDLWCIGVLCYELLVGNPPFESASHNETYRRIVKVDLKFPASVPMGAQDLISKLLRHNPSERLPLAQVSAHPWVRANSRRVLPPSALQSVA

HT-29 = experiment: Cytotoxicity in human HT-29 cells assessed as reduction in cell viability incubated for 72 hrs by MTT assay; format: functional, cell-based; details: HT-29, 72 h; method in brief: as §1
HeLa = experiment: Cytotoxicity in human HeLa cells assessed as reduction in cell viability incubated for 72 hrs by MTT assay; format: functional, cell-based; method in brief: as §1
SW-620 [4] = experiment: Cytotoxicity against human SW620 cells assessed as increase in dead cell number at 10 ug/ml incubated for 36 hrs by IncuCyte live-cell imaging assay; format: functional, cell-based
Method in brief: (§2)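 Live-cell kinetic imaging of SW620 cells (5 × 10^3/well, 24 h pre-culture at 37 °C, 5% CO2) exposed to 0.12–10.0 µg/mL compound or 0.1% DMSO. Red-fluorescent cells were counted as dead cells, imaged with a 10× objective hourly for 84 h, in triplicate.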

SW-620 [5] = experiment: Cytotoxicity against human SW620 cells assessed as increase in dead cell number at 10 ug/ml incubated for 5 hrs by IncuCyte live-cell imaging assay; format: functional, cell-based; method in brief: as §2
SW-620 [6] = experiment: Antiproliferative activity against human SW620 cells assessed as effect on cell confluence level at 0.12 to 3.33 ug/ml incubated up to 84 hrs and measured every 1 hr by IncuCyte live-cell imaging assay; format: functional, cell-based
Method in brief: (§3)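 SW620 cells seeded at 5 × 10^3/well and grown 24 h at 37 °C, 5% CO2 inside the IncuCyte. Compounds were then added at 0.12–10.0 µg/mL, with 0.1% DMSO as vehicle control. Phase-contrast images were taken with a 10× objective every 1 h for 84 h. Confluence was scored from the images, in triplicate.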

SW-620 [7] = experiment: Induction of apoptosis in human SW620 cells at 3.33 ug/ml incubated for 36 hrs by IncuCyte live-cell imaging assay; format: functional, cell-based
Method in brief: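 Apoptosis kinetics by IncuCyte imaging: SW620 cells at 5 × 10^3/well were pre-grown 24 h at 37 °C, 5% CO2, then given compound (0.12–10.0 µg/mL) or 0.1% DMSO. Green-fluorescent apoptotic cells were counted on images taken with a 10× objective every 1 h over 48 h, in triplicate.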

NCI-H1975 = experiment: Cytotoxicity in human NCI-H1975 cells assessed as reduction in cell viability incubated for 72 hrs by MTT assay; format: functional, cell-based; details: NCI-H1975, 72 h; method in brief: as §1
SW-620 [8] = experiment: Antiproliferative activity against human SW620 cells assessed as cell confluence level at 10 ug/ml incubated up to 84 hrs and measured every 1 hr by phase contrast microscopy (reference value: 86.5%); format: functional; method in brief: as §3
SW-620 [9] = experiment: Antiproliferative activity against human SW620 cells assessed as effect on cell confluence level at 0.12 to 3.33 ug/ml incubated up to 84 hrs and measured every 1 hr by phase contrast microscopy; format: functional, cell-based; method in brief: as §3
SW-620 [10] = experiment: Antiproliferative activity against human SW620 cells assessed as cell confluence level at 10 ug/ml incubated up to 84 hrs and measured every 1 hr by IncuCyte live-cell imaging assay (reference value: 86.5%); format: functional; method in brief: as §3

Structure (SMILES)	inhibition [2] [%]	inhibition [3] [%]	IC50 (SW-620 [1]) [µM]	also measured
COc1cc2nccc(Oc3ccc(NC(=O)c4cnc(Cl)cc4Nc4ccc(F)cc4)cc3)c2cc1OC	47.1	51.6	6.82	–
COc1cc2nccc(Oc3ccc(NC(=O)c4cnc(Cl)cc4Nc4ccc(F)c(Br)c4)cc3F)c2cc1OC	82.9	30.5	0.61	Activity (SW-620 [4]): Active; IC50 (HT-29): > 20 µM; Activity (SW-620 [5]): Active; Activity (SW-620 [6]): inactive; Activity (SW-620 [7]): inactive; IC50 (HeLa): > 20 µM; IC50 (NCI-H1975): 1.06 µM; Activity (SW-620 [8]): inactive; Activity (SW-620 [9]): inactive; Activity (SW-620 [10]): inactive
COc1cc2nccc(Oc3ccc(NC(=O)c4cnc(Cl)cc4Nc4ccc(Cl)cc4)cc3)c2cc1OC	51.9	38.5	2.38	–
COc1cc2nccc(Oc3ccc(NC(=O)c4cnc(Cl)cc4Nc4ccccc4Br)cc3)c2cc1OC	78.2	56.1	6.9	IC50 (HT-29): > 20 µM; IC50 (HeLa): > 20 µM; IC50 (NCI-H1975): 8 µM
COc1cc2nccc(Oc3ccc(NC(=O)c4cccnc4Nc4ccc(F)c(Br)c4)cc3F)c2cc1OC	48.4	40.7	1.86	–
COc1cc2nccc(Oc3ccc(NC(=O)c4cnc(Cl)cc4Nc4cccc(F)c4)cc3)c2cc1OC	48.6	49.6	5.1	–
COc1cc2nccc(Oc3ccc(NC(=O)c4cnc(Cl)cc4Nc4ccc(F)c(Br)c4)cc3)c2cc1OC	81.3	30.1	1.33	IC50 (HT-29): > 20 µM; Activity (SW-620 [6]): inactive; Activity (SW-620 [7]): inactive; IC50 (HeLa): > 20 µM; IC50 (NCI-H1975): 3.54 µM; Activity (SW-620 [8]): 42.6%; Activity (SW-620 [9]): inactive; Activity (SW-620 [10]): 42.6%
COc1cc2nccc(Oc3ccc(NC(=O)C4(C(=O)Nc5ccc(F)cc5)CC4)cc3)c2cc1OC [CABOZANTINIB]	–	38.3	3.37	IC50 (HT-29): 9.6 µM; Activity (SW-620 [6]): inactive; IC50 (HeLa): > 20 µM; IC50 (NCI-H1975): 6.67 µM; Activity (SW-620 [8]): 40.9%; Activity (SW-620 [9]): inactive; Activity (SW-620 [10]): 40.9%
COc1cc2nccc(Oc3ccc(NC(=O)c4cnc(Cl)cc4Nc4cccc(Cl)c4)cc3)c2cc1OC	55.1	31.9	4.33	–
COc1cc2nccc(Oc3ccc(NC(=O)c4c[nH]c(=O)cc4Nc4ccccc4)cc3)c2cc1OC	29.9	38.7	18.9	–
COc1cc2nccc(Oc3ccc(NC(=O)c4cnc(Cl)cc4Nc4ccccc4F)cc3)c2cc1OC	51.5	50.1	8.1	–

Further lines, with some results ahead:

inhibition [2] [%]	inhibition [3] [%]	Structure (SMILES)	IC50 (SW-620 [1]) [µM]	also measured
68.3	57.1	COc1cc2nccc(Oc3ccc(NC(=O)c4cnc(Cl)cc4Nc4ccccc4Cl)cc3)c2cc1OC	3.6	–
0.6	17.7	COc1cc2nccc(Oc3ccc(NC(=O)c4c(Nc5ccc(F)c(Br)c5)cc(C)nc4Cl)cc3F)c2cc1OC	–	–
70	31.6	COc1cc2nccc(Oc3ccc(NC(=O)c4cnc(Cl)cc4Nc4ccc(Br)cc4F)cc3)c2cc1OC	2.45	IC50 (HT-29): > 20 µM; IC50 (HeLa): > 20 µM
40.9	31.1	COc1cc2nccc(Oc3ccc(NC(=O)c4cn(C)c(=O)cc4Nc4ccccc4)cc3)c2cc1OC	4.43	–
59.9	46.3	COc1cc2nccc(Oc3ccc(NC(=O)c4cnc(Cl)cc4Nc4cccc5ccccc45)cc3)c2cc1OC	–	–
6.6	13.7	COc1cc2nccc(Oc3ccc(NC(=O)c4cnc5ccc(Br)cc5c4Nc4ccc(F)c(Br)c4)cc3F)c2cc1OC	–	–
48.2	52.1	COc1cc2nccc(Oc3ccc(NC(=O)c4cnc(Cl)cc4Nc4ccccc4)cc3)c2cc1OC	1.92	–
